NadD inh = NadD (S. aureus) enzyme inhibition; purified NadD enzyme, colorimetric absorbance read-out; AID 602399; 360,000 compounds, 0.78% hits; inhibition, % at 20 µM; in the data active = inhibition above about 26%
PP1 counter = blocks human PP1-alpha phosphatase, a PP5 counter-screen | P62136 | 320,000 compounds, 0.9% hits | AID 2235 | purified PP1alpha, OMFP fluorescence | inhibition, % at 6.7 µM;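 active = inhibition above the mean inhibition of all tested compounds plus 3 SD, computed separately for each screening campaign, cut at about 15% in these data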
Target sequence (P62136 whole entry, looked up): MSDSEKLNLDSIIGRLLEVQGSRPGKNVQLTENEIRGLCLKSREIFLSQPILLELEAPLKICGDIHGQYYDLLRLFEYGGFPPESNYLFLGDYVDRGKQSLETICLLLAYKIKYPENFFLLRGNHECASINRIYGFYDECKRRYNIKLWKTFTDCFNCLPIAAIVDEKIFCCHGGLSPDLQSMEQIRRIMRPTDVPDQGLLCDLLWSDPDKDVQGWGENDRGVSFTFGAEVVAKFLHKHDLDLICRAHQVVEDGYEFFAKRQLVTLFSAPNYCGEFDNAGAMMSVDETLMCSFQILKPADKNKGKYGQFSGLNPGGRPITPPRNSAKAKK
Myeloid diff MLP = myeloid differentiation induction. ER-HoxA9 myeloid progenitors, lysozyme-GFP differentiation, flow cytometry. calls only at 10 µM. 360,000 compounds, 1% hits. AID 624256;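 active = normalized GFP-positive differentiation at or above the plate's own cutoff, the solvent-only control mean plus 3 SD; inconclusive = no clear call, values can overlap the other calls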;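 also: cells exposed to compound for four days before flow analysis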
PP5 primary = PP5 (human) phosphatase inhibition; purified PP5c, OMFP substrate fluorescence; P53041; inhibition, % at 6.7 µM; 320,000 compounds, 0.18% hits;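 active = inhibition above the campaign's mean inhibition across all tested compounds plus 3 SD, cut at about 9.5% in these data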;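 also: 0% = DMSO only and 100% = 100 µM cantharidin control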
HCV core dimer = HCV core protein dimerization inhibition. inhibition, % at 5 µM. TR-FRET GST/Flag-core106 dimerization, 1536-well. AID 1899. 300,000 compounds, 0.33% hits;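 active = inhibition above the mean of all tested compounds plus 3 SD, set per screening campaign, cut at about 45% in these data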
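Assay system: tagged HCV core106 pair (GST and Flag); medium: KF-containing HEPES buffer, pH 7.45, DTT, CHAPS, BSA; also added: Eu donor and XL665 acceptor anti-tag antibodies; dosing: 5 µM single dose; timing: compound-protein-antibody incubation 4 h at 22.5 °C; signal: TR-FRET 671 and 617 nm emission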
Fh CTSL1 inh = counter-screen for PFM18AAP inhibitors: inhibitors of F. hepatica cathepsin L1; recombinant F. hepatica cathepsin L1, Z-Leu-Arg-MCA fluorescence; inhibition, % at 5.96 µM; 300,000 compounds, 0.49% hits; AID 1906;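 active = inhibition above the mean of all tested compounds plus 3 SD, set per screening campaign, cut at about 17% in these data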;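 also: 0% = plate median of test compound wells and 100% = 1 µM Z-Phe-Ala-diazomethylketone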
Starred values were filed as active, the others as inactive; i = inactive; u = inconclusive; x = no result given; + = active, no number. The list is not random: actives were taken first. Their share in the collection is about 3.1%.

SMILES	NadD inh	PP1 counter	Myeloid diff MLP	PP5 primary	HCV core dimer	Fh CTSL1 inh
COc1cc(S(=O)(=O)N2CCC(c3nc4ccccc4s3)CC2)ccc1S(=O)(=O)NC1CCCC1	18.0	-4.8	i	-1.1	1.7	-0.1
CCC1=NN2C(=N)/C(=C\c3ccc(SCc4ccco4)o3)C(=O)N=C2S1	19.0	3.0	i	1.8	13.8	1.5
Cc1ccc2c(c1)c1c3n2CCCN(Cc2ccccc2)C3CCC1 (stereo not given)	0.3	-2.1	+	1.7	-3.4	1.5
CC(C)C[C@H](NC(=O)c1[nH]cnc1C(=O)Nc1ccc(CNC(=O)OC(C)(C)C)cc1)C(=O)OC(C)(C)C	16.6	4.1	i	7.5	-4.3	10.4
Oc1ccc(C[C@@H](CN2CCC[C@@H]2CN2C(=S)NC[C@@H]2Cc2ccccc2)N2C[C@H](Cc3ccccc3)N(CCc3ccccc3)C2=S)cc1	20.4	x	i	x	x	x
O=c1[nH]c2ccccc2nc1/C=C/c1ccc(O)cc1	-6.7	x	+	x	x	x
O=C1NN(c2ccc(F)c(Cl)c2)C(=O)/C1=C\c1cccc(OC(=O)c2cccs2)c1	30.0*	15.3*	i	2.2	18.1	-4.2
Fc1ccc(Oc2ccnc(Cl)n2)c(Cl)c1	x	-2.7	x	2.9	0.1	-2.6
O=C1NC2(CCCCCC2)C(=O)N1Cc1ccccc1	-0.5	-1.9	i	0.3	-3.8	-1.3
CC(=O)N1N=C(c2ccc3nccnc3c2)CC1c1ccccc1 (stereo not given)	-3.9	-1.2	i	1.0	-1.6	1.4
CC(C)=CCn1c2ccc(NC(=O)NCc3ccc(F)cc3)cc2c(=O)n1C	-2.2	x	u	x	x	x
Cc1ccc(NS(=O)(=O)c2ccc3c(c2)OCCCO3)cc1S(=O)(=O)N1CCOCC1	-6.2	-8.0	i	-1.3	x	x
Cc1ccc(Cn2cc(CN3CC(N4CCCCC4)CS3(=O)=O)nn2)cc1 (stereo not given)	-2.7	x	i	x	x	x
Cc1ccc(NC(=O)COC(=O)c2cc(=O)c3cc(F)ccc3o2)cc1	-1.5	x	i	x	x	x
Cc1cn([C@H]2C[C@H](N=[N+]=[N-])[C@@H](CO)O2)c(=O)[nH]c1=O	-2.6	0.5	+	-1.9	-1.4	-2.9
Cc1ccc(C)c(C(O)c2ncc(-c3ccc(C(F)(F)F)cc3)[nH]2)c1 (stereo not given)	2.3	x	i	x	x	x
CCOc1ccc(Cl)cc1S(=O)(=O)N1CCC(C(=O)NCc2cccnc2)CC1	0.7	5.5	i	3.6	-1.1	-3.1
COc1cc(/C=C(/C#N)C(=O)c2c(C)[nH]c3ccccc23)ccc1OCC#N	-5.5	-4.2	i	-1.7	10.0	4.9
COC(=O)C1CCN(C(=O)/C=C/c2ccc3c(c2)OCO3)CC1	-8.7	-3.6	i	-0.6	-1.8	1.3
COc1cc(OC)c(NC(=O)C2CC(=O)N(c3ccc4c(c3)OCCO4)C2)cc1Cl (stereo not given)	-4.3	-4.1	i	-0.1	2.8	1.2
COc1ccc(CN2CC(C(=O)NCCCN3CCOCC3)CC2=O)cc1 (stereo not given)	-0.1	-1.7	x	4.3	-3.1	20.7*
COc1cccc(-c2nn(-c3ccc(F)cc3)cc2C(=O)NCC2CCCO2)c1 (stereo not given)	-3.7	-2.4	i	2.9	2.4	-18.4
Cc1ccc(C2C(C#N)=C(N)Oc3c2sc2ccccc32)o1 (stereo not given)	x	5.2	x	1.7	80.4*	3.1
COc1ccccc1-n1cnc(N)c1C(=O)c1ccccc1	-1.5	-9.3	i	1.3	-4.6	18.8*
O=c1cc(-c2ccccc2)[nH]n1-c1nc2ccccc2[nH]1	-3.3	16.7*	i	0.3	-8.5	-2.0
SMILES	NadD inh	PP1 counter	Myeloid diff MLP	PP5 primary	HCV core dimer	Fh CTSL1 inh
CCOC(=O)CNC(=O)N1CCCC(C(=O)c2ccc3c(c2)OCO3)C1 (stereo not given)	0.9	-5.8	+	-1.3	-5.1	1.1
Cc1cccc(NC(=O)c2nc[nH]c2C(=O)NCCCNC(=O)c2[nH]cnc2C(=O)Nc2cccc(C)c2)c1	16.1	x	i	x	x	x
Cc1cc(/C=C2\SC(=S)N(Cc3ccco3)C2=O)c(C)n1-c1cccnc1	29.4	x	+	x	x	x
COc1ccccc1NC(=O)CCC(=O)c1ccc(-c2ccccc2)cc1	3.1	1.4	+	0.9	23.2	0.5
CC(C)Cn1c(N)c(C(=O)COC(=O)c2cc(-c3ccccc3)nc3ccccc23)c(=O)n(C)c1=O	15.8	1.3	i	0.5	-3.6	-0.1
CCn1cc([N+](=O)[O-])c(C(=O)N2CCCC2)n1	0.4	x	+	x	x	x
Cc1ccc(-n2nnnc2SCC(=O)Nc2ccc3c(c2)COC3=O)cc1C	5.1	13.9	i	3.7	49.4*	-1.7
COc1cc(OC)c(/C=N/NC(N)=S)cc1Br	1.8	-0.4	i	0.9	4.6	74.5*
O=c1[nH]c2ccccc2nc1/C=C/c1ccc(F)cc1	-3.9	-0.3	+	0.5	6.5	1.1
O=C(Nc1ccc2c(c1)CCC2)c1cc(S(=O)(=O)N2CCN(c3ccccc3)CC2)ccc1Cl	32.2*	8.2	i	2.3	54.7*	4.8
CCn1c(SCC(=O)c2c[nH]c3ccccc23)nc2cc(S(=O)(=O)N3CCOCC3)ccc21	27.6	2.2	+	3.9	10.0	-0.5
COc1cc(OC)c(/C=N/NC(=O)c2ccncc2)cc1Br	-4.9	-2.5	i	0.2	1.6	0.2
COc1cc2c(cc1O)CC[n+]1cc3c(OC)c(OC)ccc3cc1-2	-1.1	1.2	i	-0.2	-28.3	2.2
CC(/C=C1\SC(=S)N(CC(=O)N2CCN(c3ccccc3)CC2)C1=O)=C\c1ccccc1	18.3	1.6	i	0.3	49.9*	0.9
COc1ccc(/C=C2\C(=O)N(c3c(Cl)cc(Cl)cc3Cl)N=C2NC(=O)c2cccc([N+](=O)[O-])c2)cc1	83.7*	3.2	i	1.7	2.7	-0.7
O=C(NCC(c1ccco1)N1CCCCC1)c1ccc([N+](=O)[O-])s1 (stereo not given)	0.8	x	+	x	x	x
O=C(CN1C(=O)NC2(CCCCCCC2)C1=O)NCc1ccc(Cl)cc1	-4.1	x	i	x	x	x
COc1ccc(OC)c(N/C(=N/C(=S)Nc2ccccc2)Nc2nc(C)cc(C)n2)c1	15.5	-5.2	+	-1.2	27.9	0.1
Cc1ccc(/C=C/C(=O)NCc2cccs2)cc1	-5.9	1.9	i	-0.4	-0.8	4.8
CCCC1=NN2C(=N)/C(=C\c3ccc(SCc4ccco4)o3)C(=O)N=C2S1	26.4	42.9*	i	-2.5	71.4*	11.8
CCOC(=O)c1c(S(=O)(=O)N2CCN(c3ccc(F)cc3)CC2)c(C)n(C)c1C	-0.3	4.2	i	0.7	4.4	-9.4
